# Published values of several laboratories.
# Lines come from different studies, so protocols differ.
Structure (SMILES),target or system,assay,test system,conditions,measurement,value
Nc1ccn(C[C@@H](CO)OCP(=O)(O)O)c(=O)n1,Human alphaherpesvirus 1,cytopathic effect,HEL,,EC50,2 µM
O=C(c1ccc(F)cc1)c1c[nH]c2ncc(-c3ccnc(N4CCNCC4)c3)cc12,MRC5,"cell growth or viability, MTT",,"10 µM, 48 h",viability,90.1%
OC(Cn1cncn1)(Cn1cncn1)c1ccc(F)cc1F,Aspergillus niger,microbial growth,ATCC16404,,MIC,128 µg/mL
O=c1c2ccccc2[se]n1-c1ccccc1,MRC5,"cell growth or viability, MTT",,"125 µM, 72 h",inhibition,56%
COc1ccc(C(=O)c2c[nH]c3ncc(-c4ccc(N5CCN(C(=O)OC(C)(C)C)CC5)nc4)cc23)cc1,MRC5,"cell growth or viability, MTT",,"10 µM, 48 h",viability,80.2%
CCCCCOc1ccc(-c2cc(-c3ccc(C(=O)N[C@H]4C[C@@H](O)[C@@H](O)NC(=O)[C@@H]5[C@@H](O)[C@@H](C)CN5C(=O)[C@H]([C@H](O)CC(N)=O)NC(=O)[C@H]([C@H](O)[C@@H](O)c5ccc(O)c(OS(=O)(=O)O)c5)NC(=O)[C@@H]5C[C@@H](O)CN5C(=O)[C@H]([C@@H](C)O)NC4=O)cc3)no2)cc1,Lodderomyces parapsilosis,biofilm formation,,16 µg/mL,inhibition,49%
CN[C@H](CC(C)C)C(=O)N[C@H]1C(=O)N[C@@H](CC(N)=O)C(=O)N[C@H]2C(=O)N[C@H]3C(=O)N[C@H](C(=O)N[C@H](C(=O)O)c4cc(O)cc(O)c4-c4cc3ccc4O)[C@H](O)c3ccc(c(Cl)c3)Oc3cc2cc(c3O[C@@H]2O[C@H](CO)[C@@H](O)[C@H](O)[C@H]2O[C@H]2C[C@](C)(N)[C@H](O)[C@H](C)O2)Oc2ccc(cc2Cl)[C@H]1O,Bacteroides fragilis,"microbial growth, agar dilution",,48 h,MIC,> 16 µg/mL
[O-][N+]1=C(c2ccc(Cl)cc2)C2=NCCN2c2ccccc21,Bacteroides fragilis,microbial growth,,,MIC50,≤ 0.06 µg/mL
